Compound activity: PubChem BioAssay, Sanford-Burnham Center for Chemical Genomics
Hits are enriched below; roughly 2.4% of the tested compounds scored in any of these assays.
NadD block: inhibitors of Staphylococcus aureus NadD. purified NadD enzyme, colorimetric absorbance read-out. inhibition, % at 20 µM. 360,000 tested, 0.78% active. AID 602399; in the data active means inhibition above about 26%
DNMT1 block: blocks human DNA methyltransferase DNMT1 | inhibition (reported as % activation of signal), % at 10 µM | 360,000 tested, 0.83% active | DNMT1 molecular beacon, Hinp1I cleavage, fluorescence | AID 588458; in the data active means inhibition above about 50%
LMPTP inh: LMPTP (human) inhibition | inhibition, % at 20 µM | recombinant LMPTP-A, OMFP fluorogenic substrate, fluorescence intensity | AID 651560 | P24666 | 360,000 tested, 0.22% active;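 active means compounds that cut the enzyme signal by at least half of the control window in the single-dose screen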;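 further: plate controls were DMSO wells with enzyme plus substrate for no effect and substrate without enzyme for full effect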
Target sequence (P24666 whole entry, looked up): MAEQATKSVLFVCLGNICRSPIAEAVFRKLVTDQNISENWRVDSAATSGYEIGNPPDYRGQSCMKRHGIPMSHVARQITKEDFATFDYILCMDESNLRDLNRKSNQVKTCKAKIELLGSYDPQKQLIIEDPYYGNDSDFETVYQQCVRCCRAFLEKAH
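Test system: LMPTP-A, protein tyrosine phosphatase of low molecular weight; Input: 0.625 nM enzyme; Incubation: 50 min dark incubation at room temperature; Signal: endpoint fluorescence intensity from OMFP dephosphorylation; Read-out basis: % inhibition versus control wells.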
SUMO1-SIM PPI: modulators of human SUMO1-mediated protein-protein interactions | inhibition, % at 20 µM | SUMO1 binding to a labelled peptide, TR-FRET, 1 h | 360,000 tested, 0.33% active; in the data active means inhibition above about 37%
Target sequence (P63165 whole entry, looked up): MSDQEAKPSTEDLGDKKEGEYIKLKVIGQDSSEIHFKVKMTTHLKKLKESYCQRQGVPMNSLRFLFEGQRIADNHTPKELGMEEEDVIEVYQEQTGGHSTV
Scp1 inh: blocks human Scp-1 phosphatase activity; 340,000 tested, 0.88% active; inhibition, % at 20 µM; Q9GZU7; Recombinant Scp1, phosphopeptide, malachite green phosphate absorbance;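 active means inhibition above about 50% at 20 µM, limit read from the data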;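 further: plate controls were DMSO wells with enzyme for no effect and wells lacking enzyme for full effect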
Target sequence (Q9GZU7 76-261 limits assumed): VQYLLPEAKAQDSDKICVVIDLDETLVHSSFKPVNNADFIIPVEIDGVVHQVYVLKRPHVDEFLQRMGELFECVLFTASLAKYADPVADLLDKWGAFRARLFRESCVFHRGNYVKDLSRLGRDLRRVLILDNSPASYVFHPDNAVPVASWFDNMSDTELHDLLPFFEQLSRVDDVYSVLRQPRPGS
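Material: truncated SCP-1 phosphatase (76-261aa) / Buffer or medium: 50 mM Tris acetate pH 5.5, 0.005% Tween-20, 10 mM MgCl2 / Compound dosing: one concentration, 20 µM, with 1.0% DMSO / Incubation: 45 min room-temperature reaction, 5 min colour, 30 min stabiliser / Detection: colorimetric free-phosphate detection, absorbance 630 nm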
STEP inh: blocks human striatal-enriched tyrosine phosphatase. P54829. recombinant STEP, OMFP fluorogenic substrate, fluorescence. inhibition, % at 20 µM. 360,000 tested, 0.25% active. AID 588621;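 active means inhibition at 20 µM, scaled per plate between control wells, above about 37%, limit read from the data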;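 further: 0% = DMSO with enzyme and substrate and 100% = substrate only without enzyme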
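material = STEP tyrosine phosphatase | reagent = fluorogenic phosphatase substrate OMFP at 25 µM final | doses = single compound dose of 20 µM, 1% DMSO final | schedule = 20 min reaction, room temperature, in the dark | measured by = fluorescence, 480/540 nm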
NadD inh conf: NadD (S. aureus) inhibition, single concentration confirmation. inhibition, % at 20 µM. AID 624309. shares compounds with NadD block. purified S. aureus NadD, colorimetric enzyme assay. 2,000 tested, 13% active; in the data active means inhibition mostly above about 42%, no sharp cut-off; inactive means mostly below about 42%
* marks the source's active call; other numbers are inactive results; / = no result given.

SMILES | NadD block | DNMT1 block | LMPTP inh | SUMO1-SIM PPI | Scp1 inh | STEP inh | NadD inh conf
O=C(CSc1ccc(Cl)cc1)N1CCN(c2ccc([N+](=O)[O-])cc2Cl)CC1 | -3 | -3 | 7 | -12 | -11 | 7 | /
COc1ccc(-n2c(SCC(=O)Nc3ccccc3)nnc2-c2ccc(NS(=O)(=O)c3ccc(C)cc3)cc2)cc1 | 49* | 15 | 1 | 1 | -10 | 2 | 44
N#Cc1ccccc1Cn1cc(/C=N/Nc2ccc([N+](=O)[O-])cn2)c2ccccc21 | 32* | 0 | 4 | -16 | 3 | -3 | 5
COc1ccc(OC)c(NC(=O)COc2cc(O)c3c(c2)OC(C)(C)CC3=O)c1 | -2 | -3 | 1 | 1 | / | 2 | /
CC(=O)Nc1ccc(S(=O)(=O)N2CCN(C(=O)C3COc4ccccc4O3)CC2)cc1 (stereo unspecified) | 0 | 0 | 0 | -2 | -7 | -1 | /
COc1ccc(/C(C)=N/NC(=O)CNC(=O)C(c2ccccc2)c2ccccc2)c(OC)c1 | 5 | -1 | -1 | 1 | -2 | 0 | /
CC1CCCCN1C(=O)COC(=O)/C=C/c1ccc2ccccc2n1 (stereo unspecified) | -6 | 0 | -1 | -13 | -4 | 3 | /
CCOc1ccc(C(=O)c2cc3ccc(O)cc3oc2=O)cc1 | -5 | -4 | 0 | -23 | -3 | 0 | /
O=C1C(C=Nc2ccccc2O)=C(O)c2ccccc21 | 0 | -2 | 1 | -11 | -11 | 2 | /
O=C(Nc1cccc(S(=O)(=O)NC2=NCCCCC2)c1)c1cc(-c2ccc(Cl)cc2)nc2ccccc12 | 26* | -13 | 3 | -11 | 0 | -2 | 32
COc1ccc(COc2cc(-c3cccc(OC)c3)nc3ccc(NC(=O)c4ccccc4)cc23)cc1 | 32* | -1 | 9 | 0 | 9 | 1 | 9
Cn1c(=O)[nH]c(=O)c2c1[nH]c(=S)n2CCCc1ccccc1 | 32* | 0 | 0 | 1 | 35 | -2 | 21
O=C(O)c1cccc(NC(=S)N/N=C/c2ccccc2OCc2cccc(Br)c2)c1 | 51* | 32 | 2 | 19 | 3 | 0 | 72*
O=C(/C=C/c1ccco1)NCc1ccc(F)cc1 | 3 | -5 | 1 | -5 | 11 | 6 | /
O=C(CNc1cccc2ccccc12)N/N=C/C(Br)=C/c1ccccc1 | 45* | -38 | 1 | -14 | -5 | 2 | 24
CCOc1ccc(CCN2C(=O)C(=O)N([C@@H](CC(C)C)CN3CCC[C@H]3CN3C(=O)C(=O)NC[C@@H]3Cc3ccccc3)C[C@@H]2Cc2ccc(O)cc2)cc1 | 35* | / | 1 | 8 | / | / | 34
Cc1ccc(C(=O)OCC(=O)Nc2sc3c(c2C#N)CCCC3)cc1NC(=O)c1ccco1 | 59* | -7 | 4 | 11 | -2 | 5 | 17
COc1cccc(N2[C@@H](CC(C)=O)c3ccccc3S2(=O)=O)c1 | -2 | 3 | 1 | 4 | -5 | -1 | /
CS(=O)(=O)N1CCN(c2ccccc2NC(=O)c2cc3ccccc3o2)CC1 | -2 | -2 | -1 | 2 | -5 | 1 | /
CCOc1ccc(N2C(=O)/C(=C\c3ccc(OC)c(O)c3)S(=O)(=O)C2c2cccc([N+](=O)[O-])c2)cc1 (stereo unspecified) | 34* | -4 | 3 | -5 | -15 | -2 | 8
Cc1cccc(-n2nc(C)c3c(C(=O)O)cc(-c4cccs4)nc32)c1 | -6 | -1 | 0 | 5 | -10 | -2 | /
Cc1noc(C)c1COc1ccccc1C(=O)NCc1ccco1 | -2 | 1 | 0 | -3 | 2 | -1 | /
COC(=O)c1ccc(COC(=O)c2ccccn2)cc1 | 1 | 2 | -2 | -3 | -16 | 1 | /
Cc1ccc(S(=O)(=O)/C(C#N)=C/c2c(N3CCN(Cc4ccccc4)CC3)nc3ccccn3c2=O)cc1 | 47* | -4 | 5 | -5 | 8 | 2 | 13
O=C(/C=C/c1ccco1)NC(=S)Nc1cccc(-c2nc3ccccc3o2)c1 | 31* | 2 | 2 | 9 | -2 | 1 | -5
SMILES | NadD block | DNMT1 block | LMPTP inh | SUMO1-SIM PPI | Scp1 inh | STEP inh | NadD inh conf
Cc1cccc2cc(/C=N/NC(=O)c3ccncc3)c(Cl)nc12 | -9 | 0 | -1 | -2 | -11 | -3 | /
CCN(CC)C(=S)Sc1c(-c2ccccc2)c2cc(Cl)ccc2[nH]c1=O | 39* | -15 | 3 | -4 | -2 | 12 | 0
NC(=O)COC(=O)c1cccc(S(=O)(=O)N2CCN(c3ccccc3)CC2)c1 | 5 | 2 | -1 | 2 | 6 | 1 | /
CC(C)c1ccc(OCC(=O)NNC(=S)NC(=O)c2cccs2)c(Br)c1 | 25* | 3 | -2 | 7 | 0 | 6 | 10
COc1ccc(-n2c(SCC(N)=O)nnc2-c2ccc(NS(=O)(=O)c3ccc(C)cc3)cc2)cc1 | 7 | -6 | 0 | 2 | 3 | -1 | /
COc1ccc(-n2nnnc2SCC(=O)NNC(=O)c2ccc([N+](=O)[O-])cc2)cc1 | 5 | 3 | 1 | 19 | 5 | -2 | /
N#C/C(=C\Nc1ccc2cn[nH]c2c1)c1nc(-c2ccc(Cl)cc2)cs1 | 40* | 16 | 3 | 5 | -7 | -1 | 3
O=C(CN(c1ccccc1)S(=O)(=O)c1ccc(F)cc1)NCc1cccs1 | -6 | 0 | -1 | -1 | -5 | 2 | /
Nc1c(C(=O)Nc2ccccc2)sc2nc(-c3ccco3)ccc12 | 35* | -22 | 6 | 15 | 8 | -3 | 26
CS(=O)(=O)Nc1ccc(C(=O)NC2CCCCC2)cc1 | 4 | 1 | -1 | 4 | -5 | -1 | /
CN(c1c[nH]c(=O)[nH]c1=O)C1CCCCC1 | -6 | 1 | 1 | -3 | -1 | 0 | /
COc1ccc(-c2nn(-c3ccccc3)cc2/C=N/NC(=O)c2cccc(S(=O)(=O)Nc3ccccc3Cl)c2)cc1 | 42* | -15 | 4 | 15 | -11 | -6 | 16
